The source of these data is publication PMC2939291 (Experimental parasitology, 2010).

Converted amounts (≈) assume the structure as drawn. Where two headings read alike, the source gives them in different places.

In data set [1] the test system is egfp transfected Leishmania amazonensis amastigotes in THP-1 cells. The data set is described as follows: microbe, parasite or virus in culture. The data set is classed as cell-based.
The subject of data set [2] is egfp transfected Leishmania amazonensis amastigotes in PBMC derived macrophages. In words: microbe, parasite or virus in culture. The data set is classed as cell-based.
In data set [3] the test system is Leishmania amazonensis infected cells. The data set is described as follows: Infection measured by standard Giemsa staining of cells. The data set is classed as cell-based.
Data set [4] deals with GFP-transfected Leishmania (Viannia) panamensis amastigotes in U937 cell line. As to conditions: L. (V.) panamensis in U937 cells, GFP flow cytometry; ref Varela et al., 2009; cited from earlier work. On the technique in general: Flow cytometry measures light scatter and fluorescence of single cells or particles in a stream.
The conditions of data set [5]: standard doses (0.3 mg/kg days 1 and 2, increasing to 0.5 mg/kg) during clinical therapy; ref Atkinson, Jr. and Bennett, 1978; cited from earlier work.
Data set [6] deals with human PBMC derived macrophages. It is filed as cell-based.
A further data set has as its system THP-1 cells. The data set is described as follows: Trypan blue dye exclusion cytotoxicity test, THP-1 cells. It is filed as cell-based, human. The procedure, abridged: (§1)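 Macrophages prepared before testing: THP-1 cells were grown in RPMI 1640 with 10% heat-inactivated FBS at 37°C and 5% CO2, then stimulated with 20 nM PMA. PBMC-derived cells were stimulated with autologous platelet-poor serum. After test compound exposure, clear (viable) and blue cells were counted on a hemocytometer to give percent viability. CC50 came from a variable-slope sigmoidal fit normalised to untreated cells. Assays were run in duplicate.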

The subject of data set [7] is human PBMC derived macrophages. In words: Trypan blue dye exclusion cytotoxicity test, human PBMC derived macrophages. It is filed as cell-based. The procedure, abridged: as §1

For the compound `C[C@@H]1[C@H](O)[C@@H](C)/C=C/C=C/C=C/C=C/C=C/C=C/C=C/[C@H](O[C@@H]2O[C@H](C)[C@@H](O)[C@H](N)[C@@H]2O)C[C@@H]2O[C@](O)(C[C@@H](O)C[C@@H](O)[C@H](O)CC[C@@H](O)C[C@@H](O)CC(=O)O[C@H]1C)C[C@H](O)[C@H]2C(=O)O` [Amphotericin B, amphotericin B], the EC50 (usually the concentration at which the effect is half-maximal) was 0.1445 ± 0.0005 µg/mL (≈ 0.156 µM) in data set [1] (Leishmania amazonensis, THP-1); 0.179 ± 0.035 µg/mL (≈ 0.194 µM) in data set [2] (Leishmania amazonensis, in Homo sapiens); 0.074 µg/mL (≈ 0.0801 µM) in data set [3]; 0.078 µg/mL (≈ 0.0844 µM) in data set [4]. Moreover, the “Selective Index (SI)” value in data set [1] (THP-1 cells, ratio of EC50 and CC50) came to 105.2; in data set [2] (human PBMC derived macrophages, ratio of EC50 and CC50) it was 355.9; in data set [2] (human PBMC derived macrophages, ratio of EC50 and CC50, listed as amphotericin B) it was 356. Also, in data set [5], the serum level result is listed as “above 0.2 μg/ml”.

As to `CCCCCCCCCCCCCCCCOP(=O)([O-])OCC[N+](C)(C)C` [Miltefosine, miltefosine], the “Selective Index (SI)” value in data set [1] came out at 1.51; in data set [2], 6.13. Moreover, in data set [6], the “toxicity against the macrophages” value was “significant toxicity”.

With meglumine antimoniate, the EC50 in data set [4] is 20 µg/mL.

Take `O.O.O.O.O.O.O.O.O.O=C([O-])[C@@H]1[O][Sb](=[O])([O][Sb]2(=[O])[O][C@H]([C@H](O)CO)[C@H](O)[C@H](C(=O)[O-])[O]2)[O][C@H]([C@H](O)CO)[C@@H]1O.[Na+].[Na+].[Na+]` (stereo partly drawn) [Sodium stibogluconate, sodium stibogluconate]: in data set [2] (human PBMC derived macrophages, GFP fluorescence), the concentration for a half-maximal effect (EC50) came out at 194.8 ± 36.4 µg/mL. In addition, the values for the CC50 (in the data set on THP-1 cells; in data set [7]) were 4600 ± 1100 µg/mL and 6300 ± 2800 µg/mL, respectively.
